Measured values from ChEMBL document CHEMBL1255453, “Affinity of ceftaroline and other beta-lactams for penicillin-binding proteins from Staphylococcus aureus and Streptococcus pneumoniae” (Antimicrob Agents Chemother, 2010).
In brackets after ≈: the same amount, converted by molar mass.

Legend:
[1] = biological target: T1, Penicillin-binding protein 1A (Streptococcus pneumoniae serotype 4 (strain ATCC BAA-334 / TIGR4), UniProt Q04707); experiment: Binding affinity to penicillin-resistant Streptococcus pneumoniae 3413 PBP1A by competitive binding assay
T1 sequence (Q04707 whole entry): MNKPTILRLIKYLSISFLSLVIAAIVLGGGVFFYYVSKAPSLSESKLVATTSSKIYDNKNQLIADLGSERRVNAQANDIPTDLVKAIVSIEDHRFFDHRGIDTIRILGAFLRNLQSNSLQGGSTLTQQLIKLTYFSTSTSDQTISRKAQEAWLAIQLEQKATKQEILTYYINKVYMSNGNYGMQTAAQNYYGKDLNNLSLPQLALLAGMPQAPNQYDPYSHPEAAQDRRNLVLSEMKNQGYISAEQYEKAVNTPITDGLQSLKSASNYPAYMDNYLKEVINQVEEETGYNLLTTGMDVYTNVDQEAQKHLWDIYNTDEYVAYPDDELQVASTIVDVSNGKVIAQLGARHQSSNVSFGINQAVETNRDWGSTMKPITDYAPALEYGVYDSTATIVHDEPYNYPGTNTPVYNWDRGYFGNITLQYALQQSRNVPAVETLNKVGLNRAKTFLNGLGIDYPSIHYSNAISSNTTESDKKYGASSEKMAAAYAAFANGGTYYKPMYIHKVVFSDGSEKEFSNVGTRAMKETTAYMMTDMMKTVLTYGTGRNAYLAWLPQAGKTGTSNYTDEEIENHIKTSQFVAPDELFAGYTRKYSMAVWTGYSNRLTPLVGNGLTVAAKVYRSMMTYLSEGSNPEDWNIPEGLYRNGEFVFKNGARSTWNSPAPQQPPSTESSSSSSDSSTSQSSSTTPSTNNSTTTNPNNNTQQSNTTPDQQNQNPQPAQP
How it was run: (§1)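 Whole pneumococcal cells were grown to OD600 0.3 in Todd-Hewitt broth plus 0.5% yeast extract, then resuspended in 50 mM NaPO4, pH 7.0. Cells at 10^8 to 5 × 10^8 CFU/ml were exposed to β-lactam for 10 min at 37°C, alongside a reference without drug. They were then labeled with 10 μg/ml Bocillin FL for 15 min at 37°C. Proteins were resolved by SDS-PAGE and fluorescence read at 520 nm. IC50 was taken as 50% inhibition of Bocillin FL binding, from 2 experiments.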

[2] = Binding affinity to penicillin-resistant Streptococcus pneumoniae 3413 PBP1B by competitive binding assay; how it was run: as §1
[3] = biological target: T2, Penicillin-binding protein 2x (Streptococcus pneumoniae serotype 4 (strain ATCC BAA-334 / TIGR4), UniProt P14677); experiment: Binding affinity to against penicillin-susceptible Streptococcus pneumoniae 1076 PBP2X by competitive binding assay
T2 sequence (P14677 whole entry): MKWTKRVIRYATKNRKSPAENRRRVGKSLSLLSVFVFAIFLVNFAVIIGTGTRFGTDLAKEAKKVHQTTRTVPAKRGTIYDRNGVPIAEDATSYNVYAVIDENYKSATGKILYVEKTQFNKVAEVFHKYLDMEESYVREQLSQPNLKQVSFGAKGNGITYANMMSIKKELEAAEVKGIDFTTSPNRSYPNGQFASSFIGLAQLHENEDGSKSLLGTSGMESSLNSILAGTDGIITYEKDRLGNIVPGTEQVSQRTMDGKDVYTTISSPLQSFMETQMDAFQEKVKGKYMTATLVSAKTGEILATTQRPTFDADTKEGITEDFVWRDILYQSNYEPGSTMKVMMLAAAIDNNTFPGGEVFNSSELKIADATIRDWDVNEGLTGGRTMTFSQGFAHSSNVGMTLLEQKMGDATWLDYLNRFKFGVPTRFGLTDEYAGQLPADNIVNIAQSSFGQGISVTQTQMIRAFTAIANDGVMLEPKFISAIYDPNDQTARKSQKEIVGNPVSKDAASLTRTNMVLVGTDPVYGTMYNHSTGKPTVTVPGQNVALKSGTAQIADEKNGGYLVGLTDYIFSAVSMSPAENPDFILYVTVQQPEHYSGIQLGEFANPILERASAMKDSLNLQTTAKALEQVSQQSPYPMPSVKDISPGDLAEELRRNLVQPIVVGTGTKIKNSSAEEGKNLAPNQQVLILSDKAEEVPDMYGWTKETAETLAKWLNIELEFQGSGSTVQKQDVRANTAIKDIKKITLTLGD
How it was run: (§2)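 Whole pneumococcal cells grown to OD600 0.3 in Todd-Hewitt broth with 0.5% yeast extract, resuspended in 50 mM NaPO4 pH 7.0. Cells (10^8–5 × 10^8 CFU/ml) incubated with β-lactam 10 min at 37°C, then Bocillin FL 10 μg/ml, 15 min at 37°C. SDS-PAGE, 520 nm fluorescence; IC50 = 50% inhibition of Bocillin FL binding; 2 experiments.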

[4] = biological target: Penicillin-binding protein 2x (Streptococcus pneumoniae serotype 4 (strain ATCC BAA-334 / TIGR4), UniProt P14677); experiment: Binding affinity to penicillin-resistant Streptococcus pneumoniae 3413 PBP2X by competitive binding assay; how it was run: as §1
[5] = Binding affinity to against penicillin-susceptible Streptococcus pneumoniae 1076 PBP2A by competitive binding assay; how it was run: as §2
[6] = Binding affinity to penicillin-resistant Streptococcus pneumoniae 3413 PBP2A by competitive binding assay; how it was run: as §1
[7] = biological target: T3, Penicillin-binding protein 2B (Streptococcus pneumoniae serotype 4 (strain ATCC BAA-334 / TIGR4), UniProt P0A3M5); experiment: Binding affinity to against penicillin-susceptible Streptococcus pneumoniae 1076 PBP2B by competitive binding assay; how it was run: as §2
T3 sequence (P0A3M5 whole entry): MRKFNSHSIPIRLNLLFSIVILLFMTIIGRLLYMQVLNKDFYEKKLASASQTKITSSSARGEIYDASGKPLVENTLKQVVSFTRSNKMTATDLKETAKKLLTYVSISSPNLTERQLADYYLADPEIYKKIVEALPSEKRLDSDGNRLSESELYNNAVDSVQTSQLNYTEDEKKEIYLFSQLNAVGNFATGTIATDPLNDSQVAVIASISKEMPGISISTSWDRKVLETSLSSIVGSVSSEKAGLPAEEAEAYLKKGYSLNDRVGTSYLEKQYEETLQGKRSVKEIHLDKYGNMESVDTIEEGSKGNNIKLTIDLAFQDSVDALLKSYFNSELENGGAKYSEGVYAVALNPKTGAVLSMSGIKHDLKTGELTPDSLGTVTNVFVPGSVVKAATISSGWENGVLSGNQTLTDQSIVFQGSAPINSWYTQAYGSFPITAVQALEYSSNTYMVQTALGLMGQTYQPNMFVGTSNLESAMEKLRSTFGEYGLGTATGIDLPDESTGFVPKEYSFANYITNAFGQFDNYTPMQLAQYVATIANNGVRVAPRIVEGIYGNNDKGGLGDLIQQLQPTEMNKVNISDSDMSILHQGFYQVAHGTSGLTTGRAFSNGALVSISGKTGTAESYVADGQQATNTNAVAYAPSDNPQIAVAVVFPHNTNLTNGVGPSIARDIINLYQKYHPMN

[8] = biological target: T3, Penicillin-binding protein 2B; experiment: Binding affinity to penicillin-resistant Streptococcus pneumoniae 2527 PBP2B by competitive binding assay; how it was run: as §1
[9] = Binding affinity to penicillin-resistant Streptococcus pneumoniae 2527 PBP3 by competitive binding assay; how it was run: as §1

Row | SMILES | IC50 [1] [µM] | IC50 [2] [µg/mL] | IC50 [3] [µM] | IC50 [4] [µM] | IC50 [5] [µg/mL] | IC50 [6] [µg/mL] | IC50 [7] [µM] | IC50 [8] [µM] | IC50 [9] [µg/mL]
1 | CO/N=C(\C(=O)N[C@@H]1C(=O)N2C(C(=O)O)=C(COC(C)=O)CS[C@H]12)c1csc(N)n1 [CEFOTAXIME] | 0.549 | 4 (≈ 8.78 µM) | 0.549 | 8.78 | 0.25 (≈ 0.549 µM) | 0.25 (≈ 0.549 µM) | > 70.3 | 8.78 | 0.1 (≈ 0.22 µM)
2 | CO/N=C(\C(=O)N[C@@H]1C(=O)N2C(C(=O)O)=C(CSc3nc(=O)c(O)nn3C)CS[C@H]12)c1csc(N)n1 [CEFTRIAXONE] | 0.451 | 4 (≈ 7.21 µM) | 0.18 | 7.21 | 0.25 (≈ 0.451 µM) | 1 (≈ 1.8 µM) | > 57.7 | 7.21 | 0.25 (≈ 0.451 µM)
